Measurements reported in PubChem BioAssay AID588825 (Broad Institute, 2011).
Activity calls are given as the source filed them.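 The calls were made as follows: active = signal drop whose fitted AC50 is at most twice the top valid dose for that sample; inconclusive = flat fit with a moderate drop, or a poor fit; inactive = the rest.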

System: not listed separately
Assay: DiI-HDL uptake in parental ldlA7 CHO cells, dose response, counter-screen for SR-BI HDL uptake inhibitor project, cell-based, fluorescence, dry powder (AID 588825)
Conditions: CHO ldlA7 parental cells, DiI-HDL uptake fluorescence, 3 h; at 30 µM (top of the series)
How it was run: (§1)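 Material: Parental CHO ldlA7 cells lacking LDL receptor, no mSR-BI overexpression | Medium: HEPES-buffered Ham's F12 containing fatty-acid-free BSA | Also added: DiI-labelled HDL at 10 µg/mL final | Dosing: Compounds delivered into wells by pin transfer | Incubation: 3 h exposure at 37 °C | Detection: Bottom-read fluorescence, 550 nm ex, 595 nm em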

SMILES | activity change, negative = inhibition
C[C@@H]1CN([C@@H](C)CO)C(=O)Cc2cc(NC(=O)Nc3ccc(C(F)(F)F)cc3)ccc2O[C@@H]1CN(C)S(=O)(=O)c1ccc(Cl)cc1 | 19.1% (inactive)

Same assay, conditions: CHO ldlA7 parental cells, DiI-HDL uptake fluorescence, 3 h; at 35 µM (top of the series)

SMILES | activity change, negative = inhibition
CC(C)(Sc1cc(C(C)(C)C)c(O)c(C(C)(C)C)c1)Sc1cc(C(C)(C)C)c(O)c(C(C)(C)C)c1 | -1.71% (inactive)
CCC(=O)N1CCc2cc(-c3csc(NC(=O)c4cccc(OC)c4)n3)ccc21 | 14.2% (inactive)
COc1cc(OC)cc(C(=O)Nc2nc(-c3ccc4c(c3)CCN4C(=O)OC(C)(C)C)cs2)c1 | 1.78% (inactive)
C[C@H](C(=O)NC1CCCC1)N(C(=O)Cn1nnc(-c2ccc3c(c2)OCO3)n1)C1CCCCC1 | 0.283% (inactive)
COc1c(NC(=O)C(=O)c2ccc(OCCN3CCOCC3)c3ccccc23)cc(C(C)(C)C)cc1NS(C)(=O)=O | 8% (inactive)
CC(=O)N1CCc2cc(-c3nc(NC(=O)c4cccc(OC(F)(F)F)c4)sc3C)ccc21 | 0.208% (inactive)
CC1CCC/C=C/C2CC(O)CC2C(O)/C=C\C(=O)O1 (configuration not stated) | -6.83% (inactive)
COc1cc(OC)cc(C(=O)Nc2nc(-c3ccc4c(c3)CCN4C(=O)CN(C)C)cs2)c1 | 3.12% (inactive)
CCNC(=O)N1CCc2cc(-c3csc(NC(=O)c4cc(OC)cc(OC)c4)n3)ccc21 | -0.713% (inactive)
C[C@@H]1CN([C@H](C)CO)C(=O)c2cc(NC(=O)Cc3cn(C)c4ccccc34)ccc2O[C@H]1CN(C)S(=O)(=O)c1ccc(Cl)cc1 | 5.56% (inactive)
COCC(=O)N1CCc2cc(-c3csc(NC(=O)c4cc(OC)cc(OC)c4)n3)ccc21 | 1.62% (inactive)
CCC(=O)N1CCc2cc(-c3csc(NC(=O)c4ccc(F)c(OC)c4)n3)ccc21 | 7.73% (inactive)
Cc1ccc2oc(-c3cccc(NC(=O)c4cc(-n5cnnc5)ccc4Cl)c3)nc2c1 | -1.07% (inactive)
COc1ccc(-c2cc(CC(=O)N(C3CCCCC3)C(C)C(=O)NC3CCCC3)no2)cc1OC (configuration not stated) | 3.44% (inactive)
CCC(=O)N1CC(C)(C)c2cc(-c3csc(NC(=O)c4cc(OC)cc(OC)c4)n3)ccc21 | -2.41% (inactive)

System: CHO ldlA7 parental cells, DiI-HDL uptake fluorescence, 3 h
Assay: as above
Conditions: not given
How it was run: as §1

SMILES | AC50
CCCCCCC1CCC/C1=N\NC(N)=S (configuration not stated) | > 70 µM (inactive)
